TRPC4 potent: allosteric potentiators of mouse TRPC4 channel; Q9QUQ5; HEK293 TRPC4beta/mu-opioid, DAMGO EC20, Fluo-4 Ca2+ flux; active compounds read high; 310,000 compounds, 0.42% hits; AID 2227; B-score at 10 µM;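 active = B-score of calcium response area above 5 SD of library B-scores, with initial fluorescence ratio within 5 SD of library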;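 also: B-score of integrated fluorescence ratio over time as area under calcium response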
Target sequence (Q9QUQ5 whole entry, looked up): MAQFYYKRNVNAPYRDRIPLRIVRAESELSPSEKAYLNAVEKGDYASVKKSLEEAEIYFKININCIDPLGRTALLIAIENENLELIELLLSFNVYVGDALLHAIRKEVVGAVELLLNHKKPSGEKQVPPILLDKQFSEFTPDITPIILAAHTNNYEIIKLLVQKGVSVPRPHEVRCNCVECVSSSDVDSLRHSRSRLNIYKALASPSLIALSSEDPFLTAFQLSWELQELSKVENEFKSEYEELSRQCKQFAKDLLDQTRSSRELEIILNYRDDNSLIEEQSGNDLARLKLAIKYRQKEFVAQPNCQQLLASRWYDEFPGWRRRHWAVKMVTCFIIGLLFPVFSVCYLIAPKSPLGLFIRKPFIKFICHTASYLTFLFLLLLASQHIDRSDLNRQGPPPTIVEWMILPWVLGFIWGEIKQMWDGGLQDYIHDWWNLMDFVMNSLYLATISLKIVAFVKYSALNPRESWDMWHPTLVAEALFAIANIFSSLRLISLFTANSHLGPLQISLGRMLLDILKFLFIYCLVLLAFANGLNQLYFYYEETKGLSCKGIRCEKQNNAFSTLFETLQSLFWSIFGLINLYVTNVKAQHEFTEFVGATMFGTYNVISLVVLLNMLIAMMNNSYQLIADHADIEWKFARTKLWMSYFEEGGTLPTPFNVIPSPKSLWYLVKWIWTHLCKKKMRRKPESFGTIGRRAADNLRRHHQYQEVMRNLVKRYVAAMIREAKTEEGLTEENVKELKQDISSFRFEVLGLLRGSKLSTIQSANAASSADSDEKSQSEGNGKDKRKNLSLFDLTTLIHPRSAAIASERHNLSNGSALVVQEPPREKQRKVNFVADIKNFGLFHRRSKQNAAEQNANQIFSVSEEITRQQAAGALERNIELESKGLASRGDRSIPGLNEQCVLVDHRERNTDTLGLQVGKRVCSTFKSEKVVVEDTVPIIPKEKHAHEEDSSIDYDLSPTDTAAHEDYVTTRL
TRPC4 block: blocks the mouse TRPC4 cation channel | Q9QUQ5 | 300,000 compounds, 0.39% hits | B-score at 10 µM | HEK293 TRPC4beta/mu-opioid, DAMGO-evoked Fluo4 calcium flux; active compounds read low;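 active = B-score over 3 SD under the library average, no early fluorescence shift, positive overall ratio signal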
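Signal: kinetic Fluo4 fluorescence imaging of calcium influx. Material: stable TRPC4beta/mu-opioid receptor HEK293 cells. Probe or stimulus: DAMGO in two steps, submaximal then maximal.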
TRPC6 activator: activators of mouse TRPC6 channel. HEK293-TRPC6 membrane potential dye fluorescence; active compounds read high. 310,000 compounds, 0.13% hits. B-score at 10 µM;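 active = B-score of the integrated fluorescence ratio above library mean plus 3 SD, and starting fluorescence ratio within library mean plus 5 SD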;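 also: higher score means more depolarization so channel activation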
TRPC6 inhibitor: mouse TRPC6 channel inhibition. Q61143. HEK293-TRPC6, membrane potential dye, ACh-evoked depolarization; active compounds read low. B-score at 10 µM. 310,000 compounds, 1.1% hits;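 active = B-score under library mean minus 3 SD, initial fluorescence not abnormally high, positive integrated signal ratio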;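 also: B-score derived from integrated fluorescence ratio over the kinetic read; more negative B-score means stronger inhibition of depolarization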
TRPC4 act: TRPC4 (mouse) channel activation; Q9QUQ5; HEK293 TRPC4beta/mu-opioid, Fluo4 calcium fluorescence; active compounds read high; B-score at 10 µM; 310,000 compounds, 0.49% hits; AID 2237;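 active = B-score above 5 SD of library B-scores, and initial fluorescence ratio not above library mean plus 5 SD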;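 also: positive B-score marks a calcium rise read as TRPC4 activation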
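Material: TRPC4beta and mu-opioid receptor HEK293 stable cells | Incubation: 45 min room-temperature Fluo4 loading, 110 s read | Detection: Kinetic Fluo4 calcium fluorescence | Measure: Integrated baseline-normalised fluorescence ratio, converted to per-well B score | Benchmarks: Low control buffer alone, high control maximal DAMGO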
Active calls of the source: *; i = inactive. An excerpt weighted towards active compounds, which were near 2.3% of everything screened.

SMILES	TRPC4 potent	TRPC4 block	TRPC6 activator	TRPC6 inhibitor	TRPC4 act
COc1cc2nc(NC(=O)c3ccc(F)cc3Cl)sc(=O)c2cc1OC	i	i	i	i	i
Cc1cc(F)ccc1S(=O)(=O)N1CCCOC1CNC(=O)C(=O)NC1CCCCC1 (stereo not drawn)	i	i	i	i	i
CC(C)Cc1ccc(CN2CCCC(NC(=O)CCn3cnnn3)C2)cc1 (stereo not drawn)	i	i	i	i	104*
O=C(c1cccs1)N1CCN(c2ncc(Br)cn2)CC1	i	i	i	i	175*
O=C(c1ccccc1F)N1CCN(c2ccc([N+](=O)[O-])cc2-n2cccc2)CC1	18*	i	i	i	i
O=C(Nc1ccc2c(c1)OCO2)N1CCN(c2ncc(C(F)(F)F)cc2Cl)CC1	i	i	i	i	55*
Cc1cccc(C)c1-n1cccc1/C=C1\SC(=S)N(c2cccc(C(=O)O)c2)C1=O	i	-7*	i	i	i
Cc1cc(N2CCC(C)CC2)nc(NCc2ccccc2)n1	16*	-6*	i	i	i
CN(CCc1ccccn1)C(=S)Nc1cccc(S(=O)(=O)N(C)C)c1	i	i	i	i	101*
Cc1ccc2c(c1)C1C=CCC1C(C(=O)NCCCN1CCOCC1)N2 (stereo not drawn)	i	i	i	i	i
COc1ccc(C2CC(c3ccccc3)Nc3nc(NC(=O)c4cccs4)nn32)cc1 (stereo not drawn)	i	-6*	i	i	i
Cc1ccccc1NC1=C/C(=N\S(=O)(=O)c2ccc(C(=O)O)cc2)c2ccccc2C1=O	i	i	i	i	i
CN(C)CCCN(C(=O)c1ccc2c(c1)CCCC2)c1nc2cc3c(cc2s1)OCO3	i	i	i	i	i
O=C1OCCN1CCNCc1cn(-c2ccc(F)cc2)nc1-c1ccccc1Cl	i	i	i	i	i
CCOC(=O)c1oc2ccc(OC)cc2c1NC(=O)CN1CCN(C)CC1	i	i	i	i	88*
CC1CCCN(CCCN2C(=O)C3C(C(=O)Nc4ccc(Cl)cc4)C4C=CC3(O4)C2C(=O)NC2CCCCC2)C1 (stereo not drawn)	i	-6*	i	i	i
Cc1ccc(OCCNC(=O)c2ccccc2SCC(=O)N2CCCC2)cc1	i	i	i	i	i
Cc1ccc2[nH]cc(S(=O)(=O)c3ccc(C)c(C)c3)c(=O)c2c1	i	i	i	i	i
CCNC(=O)COC(=O)c1cccc(Br)c1	i	i	i	i	i
COc1ccccc1C(=O)C1CCCN(C(=O)c2ccccc2Cl)C1 (stereo not drawn)	i	i	i	i	i
CCC(C(=O)NC1CCCCC1)n1c(SCc2cccc(C)c2)nc2ccncc21 (stereo not drawn)	i	i	i	i	i
CC(C)Oc1cccc(C(=O)Nc2ccc(Br)cc2F)c1	i	i	i	i	i
COc1ccccc1/C=C/CN1CCCC(CCC(=O)NCc2ccccc2F)C1 (stereo not drawn)	i	-6*	i	i	113*
O=C(Cc1ccc(Cl)cc1)NNC(=S)NC(=O)c1cccs1	i	i	i	i	107*
Cc1[nH]c2ccc(Br)cc2c(=O)c1CN1CCOCC1	12*	i	i	i	i
SMILES	TRPC4 potent	TRPC4 block	TRPC6 activator	TRPC6 inhibitor	TRPC4 act
Cc1ccc(C)c(NC(=S)N(C)CCc2ccccn2)c1	i	i	i	i	74*
Cc1ccc(C)c(CSc2nnc([C@@H](N)C(C)C)o2)c1	i	i	i	i	i
Cc1ccc(CN2CCN(Cc3ccc4cc(F)ccc4n3)CC2CCO)o1 (stereo not drawn)	i	i	i	i	i
O=C(c1ccncc1)N1c2ccccc2Sc2ccccc21	26*	i	i	i	i
NC(=O)c1nsc(C(=O)N(Cc2ccc(F)cc2)C(C(=O)NCC2CCCO2)c2ccc(O)cc2)c1N (stereo not drawn)	i	-10*	i	i	i
Cn1cc(CN2CCCCC2CO)c(-c2ccc(Oc3ccccc3)cc2)n1 (stereo not drawn)	i	-7*	i	i	i
CCOC(=O)C1(CCc2ccccc2)CCN(Cc2ccn[nH]2)CC1	i	-6*	i	i	i
COc1cccc(CC(=O)NC2CCCN(Cc3ccc(Cl)cc3)C2)c1 (stereo not drawn)	14*	i	i	i	i
COc1ccc(CCNCC(O)COc2ccc(OC)cc2C(C)(C)C)cc1 (stereo not drawn)	16*	i	i	i	i
CC(C)(C)C(=O)CSc1nc(N)cc(=O)[nH]1	i	i	i	i	i
C/C(=N\Nc1nc(C)cc(C)n1)c1ccc(N2CCOCC2)cc1	i	i	i	i	i
Cc1nc2c(c(=O)c3ccccc3n2C)c(=O)n1C1CCCCCC1	i	i	i	i	i
CCCCN(CCCNC(=O)c1ccc(CS(=O)(=O)c2ccc(OC)cc2)o1)Cc1ccccc1	i	-6*	i	i	i
COc1ccc(-c2nnc(SC)nc2-c2ccc(OC)c([N+](=O)[O-])c2)cc1[N+](=O)[O-]	i	i	i	i	i
CC(=O)c1ccc(S(=O)(=O)NCc2ccc(C(=O)NCC(c3ccccc3)N(C)C)cc2)cc1 (stereo not drawn)	i	i	i	i	177*
CN(C(=O)CSc1ncnc2scc(-c3ccccc3)c12)C1CCS(=O)(=O)C1 (stereo not drawn)	i	i	i	i	i
O=C(Nc1nnc(-c2cccs2)o1)c1cccc(C(F)(F)F)c1	i	i	i	i	127*
CCC1CCCCN1Cc1nc2c(c(=O)n(C)c(=O)n2C)n1CCCc1ccccc1 (stereo not drawn)	i	i	i	i	i
COC(=O)CCC(=O)Nc1nnc(C(F)(F)F)s1	i	i	i	i	i
Cc1ccccc1C(=O)Nc1ccc(C(=O)N/N=C/c2ccncc2)cc1	i	-6*	i	i	i
Cc1ccn2cc(-c3ccc4c(c3)NC(=O)CO4)nc2c1	i	i	i	i	i
COc1ccc(-c2cc(C(F)(F)F)n3nc(C(=O)N4CCN(C(=O)c5ccco5)CC4)cc3n2)cc1	i	i	i	i	i
COc1ccc(Cc2nc3ccc(C(=O)N(C)C(C)c4ccon4)cc3o2)cc1 (stereo not drawn)	i	i	i	i	i
